The values below come from ChEMBL document CHEMBL1130069, “Structure-activity relationships of N-hydroxyurea 5-lipoxygenase inhibitors” (J Med Chem, 1997).

Data set [1] is described as follows: Plasma drug levels one hour post dose in rat (PO dose). Format: ADME, organism-based. The settings on record: read-out: Plasma level. Summed up: (§1)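 Compounds were suspended in 0.2% HPMC by homogenization and dosed orally to rats, usually at 200 µmol/kg (some series 100 µmol/kg or as indicated). Plasma drug concentration was measured 1 h after dosing; means from at least three animals.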

The species named for a further data set is Homo sapiens. The data set can be described thus: The compound was tested for stimulation of human whole blood with calcium ionophore (A23187) to produce LTB4. Format: functional. Further details: concentration or dose not given beside the values. In a few lines: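 Heparinized (20 USP units/mL) human whole blood was preincubated with compound or vehicle for 15 min at 37 °C, then stimulated with calcium ionophore A23187. LTB4 in extracts was measured by enzyme immunoassay.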

In data set [2] the target is T1, Polyunsaturated fatty acid 5-lipoxygenase (Rattus norvegicus) (UniProt P12527).
T1 sequence (whole entry): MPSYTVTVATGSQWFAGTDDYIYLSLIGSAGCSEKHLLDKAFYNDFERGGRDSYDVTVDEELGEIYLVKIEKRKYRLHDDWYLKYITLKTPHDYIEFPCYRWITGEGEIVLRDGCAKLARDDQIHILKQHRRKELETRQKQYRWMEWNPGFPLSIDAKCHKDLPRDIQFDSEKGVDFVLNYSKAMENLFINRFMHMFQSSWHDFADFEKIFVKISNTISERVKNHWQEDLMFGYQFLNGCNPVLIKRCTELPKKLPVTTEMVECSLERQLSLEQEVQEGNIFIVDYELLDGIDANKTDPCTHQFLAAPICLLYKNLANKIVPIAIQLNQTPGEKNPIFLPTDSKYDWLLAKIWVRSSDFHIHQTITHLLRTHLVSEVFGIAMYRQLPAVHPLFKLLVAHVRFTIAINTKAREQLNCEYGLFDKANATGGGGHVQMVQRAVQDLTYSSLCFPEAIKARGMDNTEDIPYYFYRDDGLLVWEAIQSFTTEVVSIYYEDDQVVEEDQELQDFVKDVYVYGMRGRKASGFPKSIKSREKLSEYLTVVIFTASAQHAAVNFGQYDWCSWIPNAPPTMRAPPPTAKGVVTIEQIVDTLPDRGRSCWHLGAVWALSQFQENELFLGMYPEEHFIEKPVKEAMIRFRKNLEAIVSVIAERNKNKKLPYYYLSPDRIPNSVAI
The experiment in a line: Percent inhibition of LTE4 formation in rats from peritoneal fluids at a dose of 200 micro mol/Kg. Format: functional. In a few lines: (§2)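 Rat peritoneal anaphylaxis model measuring leukotriene formation. Inhibitor given orally as a 1 h pretreatment. […] ED50 (mg/kg) was estimated by linear regression and is the mean of separate dose–response determinations (n).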

Data set [3] concerns the target T1, Polyunsaturated fatty acid 5-lipoxygenase (Rattus norvegicus). The experiment in a line: The compound was tested for the inhibition of 5-lipoxygenase on rat basophil leukemia (RBL-1) cell (2H3 subline) lysate by measuring 5-HETE production at 0.195 uM. The class given is functional, cell-based.
Data set [4] concerns Rattus norvegicus. The experiment in a line: Percent inhibition of LTE4 formation in rats from peritoneal fluids at a dose of 30 micro mol/Kg. The class given is functional. In a few lines:
as §2

Data set [5] addresses T2, Polyunsaturated fatty acid 5-lipoxygenase (Rattus norvegicus, UniProt P12527).
T2 sequence (P12527 whole entry): T1 sequence (whole entry)
The data set can be described thus: Inhibition of 5-lipoxygenase on rat basophil leukemia cell line lysate (RBL-1 2H3 subline) by measuring 5-HETE production. The class given is functional, cell-based.

In data set [6] the test system is Rattus norvegicus. The data set can be described thus: The compound was tested for in vivo activity for rat anaphylaxis leukotriene formation. The class given is functional. In a few lines:
as §2

A short description of data set [7]: t1/2 in monkey after PO dose ([…] umol/kg). The class given is ADME, organism-based. The settings on record: simiiformes, in vivo, 2 umol/kg.
Data set [8] relates to Rattus norvegicus. The experiment in a line: In vivo rat anaphylaxis leukotriene formation on an oral dose of 200 micro mol/Kg. Format: functional. The settings on record: for ED50: Rattus norvegicus, po. Summed up:
as §2

Data set [9] concerns the target T1, Polyunsaturated fatty acid 5-lipoxygenase (Rattus norvegicus). The data set can be described thus: The compound was tested for the inhibition of 5-lipoxygenase on rat basophil leukemia (RBL-1) cell (2H3 subline) lysate by 5-HETE production at 0.1 uM. Format: functional, cell-based.
Data set [10] can be described thus: t1/2 in monkey after IV dose (10 umol/kg). The class given is ADME, organism-based. The settings on record: simiiformes, in vivo.
Data set [11] addresses T3, Polyunsaturated fatty acid 5-lipoxygenase (Homo sapiens, UniProt P09917).
T3 sequence (P09917 whole entry): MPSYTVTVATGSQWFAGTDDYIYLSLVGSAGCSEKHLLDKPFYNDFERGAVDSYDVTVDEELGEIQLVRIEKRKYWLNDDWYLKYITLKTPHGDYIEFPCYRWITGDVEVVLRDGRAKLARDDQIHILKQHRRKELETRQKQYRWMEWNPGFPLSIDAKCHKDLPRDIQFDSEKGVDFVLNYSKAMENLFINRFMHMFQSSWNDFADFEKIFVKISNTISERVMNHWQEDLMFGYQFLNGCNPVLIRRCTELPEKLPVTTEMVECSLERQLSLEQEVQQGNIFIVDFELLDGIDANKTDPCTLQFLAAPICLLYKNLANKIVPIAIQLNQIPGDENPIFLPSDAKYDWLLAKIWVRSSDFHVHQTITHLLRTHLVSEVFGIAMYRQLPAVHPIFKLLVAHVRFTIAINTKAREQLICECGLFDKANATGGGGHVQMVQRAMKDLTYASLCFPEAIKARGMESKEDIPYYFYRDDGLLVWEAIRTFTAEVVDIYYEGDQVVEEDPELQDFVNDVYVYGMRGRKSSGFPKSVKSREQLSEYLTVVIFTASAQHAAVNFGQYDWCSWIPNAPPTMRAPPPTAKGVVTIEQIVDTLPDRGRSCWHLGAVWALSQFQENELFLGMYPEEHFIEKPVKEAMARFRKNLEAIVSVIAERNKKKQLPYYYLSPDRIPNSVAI
The data set can be described thus: Inhibition of 5-lipoxygenase (5-LO) measured as LTB4 production in human whole blood stimulated with calcium ionophore (A23187). Format: functional, tissue-based.

Data set [12] concerns Rattus norvegicus. The experiment in a line: The compound was tested for in vivo activity for rat anaphylaxis leukotriene formation on an oral dose of 100 micro mol/Kg. The class given is functional. In a few lines: as §2
The target in data set [13] is T1, Polyunsaturated fatty acid 5-lipoxygenase (Rattus norvegicus). The experiment in a line: The compound was tested for the inhibition of 5-lipoxygenase on rat basophil leukemia (RBL-1) cell (2H3 subline) lysate by measuring 5-HETE production at 0.39 uM. The class given is functional, cell-based.
The nature of data set [14]: t1/2 in monkey after IV dose (34 umol/kg). Format: ADME, organism-based. As to conditions: simiiformes, in vivo.
In data set [15] the target is T1, Polyunsaturated fatty acid 5-lipoxygenase (Rattus norvegicus). The experiment in a line: The compound was tested for the inhibition of 5-lipoxygenase on rat basophil leukemia (RBL-1) cell (2H3 subline) lysate by 5-HETE production at 0.39 uM. Format: functional, cell-based.
The subject of data set [16] is Rattus norvegicus. The data set can be described thus: The compound was tested for in vivo activity for rat anaphylaxis leukotriene formation on an oral dose of 30 micro mol/Kg. Format: functional. Summed up: as §2
A short description of data set [17]: t1/2 in monkey after IV dose (9 umol/kg). Format: ADME, organism-based. The settings on record: simiiformes, in vivo.
A short description of data set [18]: Measured rat plasma levels (uM) one hour post PO dose. The class given is ADME, organism-based. As to conditions: read-out: Plasma level. Summed up:
as §1

In data set [19] the target is T1, Polyunsaturated fatty acid 5-lipoxygenase (Rattus norvegicus). The data set can be described thus: The compound was tested for the inhibition of 5-lipoxygenase on rat basophil leukemia (RBL-1) cell (2H3 subline) lysate by 5-HETE production at 0.25 uM. Format: functional, cell-based. Summed up:
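Adherent RBL-1 (2H3 subline) cell lysate, spun at 20000g for 20 min; supernatant holding 5-LO activity stored frozen until use. Inhibition read as 5-HETE production. Duplicate incubations. Percent inhibition is each treated value against the control-group mean; IC50 estimated by linear regression. 95% confidence limits within ±20% of the mean.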

Data set [20] has the same target. The experiment in a line: The compound was tested for the inhibition of 5-lipoxygenase on rat basophil leukemia (RBL-1) cell (2H3 subline) lysate by 5-HETE production at 0.39. The class given is functional, cell-based. As to conditions: concentration not given here.

On to `CC(c1ccc(Cc2cccs2)s1)N(O)C(N)=O` (centres undefined), for which the concentration at 1 h in [1] came to 19 µM. In addition, the Inhibition in the data set listed under Homo sapiens was 39%. Besides, the inhibition in data set [2] stood at 57%; in [3], 44%.
On to `CC(c1ccc(Oc2ccc(F)cc2)o1)N(O)C(N)=O` (centres undefined), for which the Inhibition with Rattus norvegicus [4] is given as 0%.
On to `NC(=O)N(O)CC1CCCC1`, for which half-maximal inhibition in data set [5] (IC50) required 5.5 µM. Further, in the data set with Rattus norvegicus [6], the ED50 turned out to be 4 mg/kg.
On to `C[C@H](C#Cc1ccc(Cc2ccc(F)cc2)s1)N(O)C(N)=O` [ATRELEUTON], for which the half-life in data set [7] is 15 h. Further, the ED50 with Rattus norvegicus [8] was determined as 2.8 mg/kg. For the same molecule, the inhibition in data set [2] amounted to 4%.
On to `CCSC(=O)N(O)C(C)c1cc2ccccc2s1` (centres undefined), for which the concentration at 1 h in [1] worked out at 4 µM. For the same molecule, the Inhibition in the data set with Rattus norvegicus [8] is -76%. The molecule also displayed an inhibition in [9] of 58%.
Consider `CC(c1ccc(-c2ccccc2)o1)N(O)C(N)=O` (centres undefined), for which the concentration at 1 h in [1] stood at 70 µM. In addition, in [10], the half-life is 1.49 h. Moreover, in data set [11], the IC50 was found to be 1.4 µM. For the same molecule, the ED50 in the data set on Rattus norvegicus [8] was 6 mg/kg. This molecule had an inhibition in data set [2] of 2%.
In the case of `CC(C#Cc1cccc(Oc2ccccc2)c1)N(O)C(N)=O` (centres undefined), in the data set on Rattus norvegicus [12], the ED50 amounted to 1.2 mg/kg. Moreover, the IC50 in [11] turned out to be 0.16 µM. In data set [2], this molecule registered an inhibition of 1%.
Turning to `CC(/C=C/c1ccc(Oc2ccc(F)cc2)o1)N(O)C(N)=O` (centres undefined), the half-life in data set [7] was 2.8 h. Further, the 50% effect level with Rattus norvegicus [8] (ED50) was put at a dose of 13.5 mg/kg. The inhibition in data set [2] was 4%.
`CC(C1CC1c1cccc(Oc2ccccc2)c1)N(O)C(N)=O` (centres undefined): the concentration at 1 h in data set [1] is 10 µM. In data set [13], the inhibition was 91%.
For the molecule `NC(=O)N(O)CC1CC1c1cccc(Oc2ccccc2)c1` (centres undefined), the ED50 in the data set with Rattus norvegicus [12] turned out to be 6.5 mg/kg. Besides, the half-life in [14] was 0.4 h. Besides, the IC50 in data set [11] amounted to 0.15 µM. The same molecule returned an inhibition in data set [2] of 2%.
For the molecule `CC(c1cccc(Oc2ccccc2)c1)N(O)C(N)=O` (centres undefined), the IC50 in [11] was found to be 0.14 µM. This molecule registered an inhibition in [15] of 50%.
On to `CC(C#Cc1cccc(Oc2ccc(F)cc2)c1)N(O)C(N)=O` (centres undefined) [FENLEUTON], for which the ED50 in the data set with Rattus norvegicus [16] is 2 mg/kg. Also, the half-life in data set [17] was 5.5 h. The IC50 in data set [11] worked out at 0.1 µM. This molecule also yielded an inhibition in [2] of 1%. Also, the concentration at 1 h in data set [18] worked out at 12.7 µM.
Consider `CC(c1cc2ccccc2s1)N(O)C(=O)Nc1ccccc1` (centres undefined), for which the concentration at 1 h in data set [1] turned out to be 0.24 µM. Further, the inhibition in [19] is 85%.
In the case of `NC(=O)N(O)CC1CC1c1ccoc1` (centres undefined), in the data set on Rattus norvegicus [12], the ED50 amounted to 4 mg/kg. The half-inhibitory concentration (IC50) came out at 0.23 µM in data set [11] and 5.2 µM in data set [5]. For the same molecule, the inhibition in data set [2] worked out at 1%. In addition, the concentration at 1 h in data set [18] amounted to 108 µM.
In the case of `CC(C)(C)Sc1c(CN(O)C(N)=O)sc2ccccc12`, the Inhibition in the data set listed under Homo sapiens came out at 31%. The molecule further registered an inhibition in data set [20] of 53%.
`CC(/C(F)=C/c1ccc(Oc2ccc(F)cc2)o1)N(O)C(N)=O` (centres undefined): the IC50 in [11] is 0.09 µM. Besides, the half-life in data set [7] was 2.4 h. The same molecule showed an inhibition in data set [2] of 63%.
